Measurements from article PMC5699463 (Journal of the American Chemical Society, 2017).
≈ marks a conversion by molar mass, not a printed value.

Tests used:
[1] = test system: Lipid II pool levels in S. aureus; assay: Assay to detect Lipid II abundance after antibiotic treatment; type: cell-based, Staphylococcus aureus; settings: S. aureus cultures treated for ten minutes
In short: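 S. aureus cultures were exposed for 10 min to test compound or to peptidoglycan-synthesis inhibitor controls that either deplete or accumulate Lipid II. Lipid II was then extracted and labelled with biotin-d-Lys to measure its pool level.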

[2] = test system: wildtype S. aureus (Newman); assay: Growth inhibition; type: cell-based, Staphylococcus aureus
[3] = test system: S. aureus ΔtarO knockout strain; assay: Counterscreen: growth inhibition of WTA null; type: cell-based, Staphylococcus aureus
In short: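 Library compounds were screened in duplicate at ~15 µM final against wildtype S. aureus Newman. In parallel they were counterscreened against the WTA-null ΔtarO strain to find growth inhibition that is suppressed when WTA is absent. Growth was read as OD600 and averaged over the duplicates.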

[4] = test system: B. subtilis; assay: Growth inhibition of B. subtilis; type: cell-based, Bacillus subtilis
[5] = test system: wildtype B. subtilis; assay: Disk diffusion assay against wildtype B. subtilis; type: cell-based, Bacillus subtilis
[6] = test system: B. subtilis strain KS002 (TagGH replaced with S. aureus TarGH); assay: Disk diffusion assay against B. subtilis strain KS002 expressing S. aureus TarGH; type: cell-based, Bacillus subtilis; settings: strain expressing the S. aureus transporter
[7] = target: TarGH (Staphylococcus aureus, UniProt Q2G2X5); assay: ATPase activity of reconstituted TarGH in proteoliposomes; type: biochemical; settings: 1.0 µM compound; compared with TarH E169Q mutant

Compound | effect on Lipid II pool levels [1] | minimum inhibitory concentration (MIC) [2] | MIC relative to that of targocil ([2]; compared with targocil) | activity against the ΔtarO strain [3] | growth inhibition of B. subtilis [4] | zone of inhibition [5] | zone of inhibition [6] | ATPase activity of the WT transporter in the presence of compound [7]
bacitracin | depleted Lipid II | – | – | – | – | – | – | –
CCN(CC)c1nc2c(S(=O)(=O)c3ccc(Cl)cc3)nnn2c2cc(OC)c(OC)cc12 [targocil] | depleted Lipid II | – | – | – | – | – | – | –
Cc1c(CC(=O)N2CCC[C@H]2C(=O)O)c(=O)oc2c(C)c3occ(-c4ccc(Cl)cc4)c3cc12 [Compound 2] | depleted Lipid II | 0.125 mg/L (≈ 0.26 µM) | eight-fold lower | no activity | did not inhibit growth | did not show a zone of inhibition | dose-dependent inhibition zone | comparable to that of a TarGH mutant containing a mutation that impairs ATP hydrolysis
